We go through seven molecules from publication PMC7181320 (ACS Central Science, 2020).

“Also recorded” adds a separate entry of the source. Where two headings read alike, the source gives them in different places.

One data set concerns the target T1, Y169F N-His6-FhuD2 (Staphylococcus aureus, UniProt Q7BGA5, Y193F).
T1 sequence (Q7BGA5 25-302 Y193F): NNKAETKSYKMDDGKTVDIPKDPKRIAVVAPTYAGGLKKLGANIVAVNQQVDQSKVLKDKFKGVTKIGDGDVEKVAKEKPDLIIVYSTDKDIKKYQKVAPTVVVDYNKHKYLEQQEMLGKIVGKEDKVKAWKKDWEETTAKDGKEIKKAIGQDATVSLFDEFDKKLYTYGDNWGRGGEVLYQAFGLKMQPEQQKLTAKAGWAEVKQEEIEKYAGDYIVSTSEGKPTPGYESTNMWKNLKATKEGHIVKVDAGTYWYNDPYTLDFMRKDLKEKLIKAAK
Put plainly: Intrinsic Trp fluorescence quenching binding assay, FhuD2 mutant Y169F. Also on record: species or system S. aureus. Particulars: FhuD2 variant Y169F.

A further data set has as its target T2, R175A N-His6-FhuD2 (Staphylococcus aureus, UniProt Q7BGA5, R199A).
T2 sequence (Q7BGA5 25-302 R199A): T1 sequence (Q7BGA5 25-302 Y193F)
In words: Intrinsic Trp fluorescence quenching binding assay, FhuD2 mutant R175A. Also on record: species or system S. aureus. Particulars: FhuD2 variant R175A.

For the next data set, the target named is T3, Y167F N-His6-FhuD2 (Staphylococcus aureus, UniProt Q7BGA5, Y191F).
T3 sequence (Q7BGA5 25-302 Y191F): T1 sequence (Q7BGA5 25-302 Y193F)
In words: Intrinsic Trp fluorescence quenching binding assay, FhuD2 mutant Y167F. Also on record: species or system S. aureus. Particulars: FhuD2 variant Y167F.

The next data set deals with N-His6-YxeB (Bacillus subtilis, UniProt P54941). In words: Intrinsic Trp fluorescence quenching binding assay, wild-type N-His6-YxeB. Details: species or system B. subtilis. An outline of the steps:
(§1)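 Purified SBP constructs, truncated with an N-terminal His6 tag replacing the signal peptide. Binding of the fluorescent desferrioxamine probe, in metal-free and ferric forms, was read as quenching of the protein's intrinsic Trp fluorescence.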

In a further data set the target is T4, W173A N-His6-FhuD2 (Staphylococcus aureus, UniProt Q7BGA5, W197A).
T4 sequence (Q7BGA5 25-302 W197A): T1 sequence (Q7BGA5 25-302 Y193F)
In words: Intrinsic Trp fluorescence quenching binding assay, FhuD2 mutant W173A. Details: species or system S. aureus. Particulars: FhuD2 variant W173A.

Another data set has as its target Y106F N-His6-FhuD2 (Staphylococcus aureus, UniProt Q7BGA5, Y130F). In words: Intrinsic Trp fluorescence quenching binding assay, FhuD2 mutant Y106F. Details: species or system S. aureus. Particulars: FhuD2 variant Y106F.
The next data set deals with T5, Y254F N-His6-FhuD2 (Staphylococcus aureus, UniProt Q7BGA5, Y278F).
T5 sequence (Q7BGA5 25-302 Y278F): T1 sequence (Q7BGA5 25-302 Y193F)
In words: Intrinsic Trp fluorescence quenching binding assay, FhuD2 mutant Y254F. Also on record: species or system S. aureus. The following applies: FhuD2 variant Y254F.

A further data set has as its target N-His6-FhuD2 (Staphylococcus aureus, UniProt Q7BGA5). Put plainly: Intrinsic Trp fluorescence quenching binding assay, wild-type N-His6-FhuD2. Details: species or system S. aureus. Summed up: as §1
The target in the next data set is T6, W255A N-His6-FhuD2 (Staphylococcus aureus, UniProt Q7BGA5, W279A).
T6 sequence (Q7BGA5 25-302 W279A): T1 sequence (Q7BGA5 25-302 Y193F)
In words: Intrinsic Trp fluorescence quenching binding assay, FhuD2 mutant W255A. Details: species or system S. aureus. The following applies: FhuD2 variant W255A.

In another data set the target is Y256F N-His6-FhuD2 (Staphylococcus aureus, UniProt Q7BGA5, Y280F). Put plainly: Intrinsic Trp fluorescence quenching binding assay, FhuD2 mutant Y256F. Also on record: species or system S. aureus.
Data set [1] can be described thus: Apparent KFe measurement by EDTA competition assay. It is filed as physicochemical. The following applies: 1.2 equiv EDTA, HEPES buffer pH 7.4. Summed up: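 Ferric siderophore (ferrioxamine B or E) treated with 1.2 equiv EDTA, with or without stoichiometric FhuD2. Remaining ferric siderophore is followed continuously by absorbance at 427 nm and expressed as relative percentage remaining. Apparent log KFe is calculated from the decay plots. At least two independent trials are run, with standard deviations reported.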

Another data set has as its target Y254F (Staphylococcus aureus, UniProt Q7BGA5, Y278F). Put plainly: Intrinsic Trp fluorescence quenching. Particulars: read-out: app Kd; SD, n = 2. The class given is binding.
In a further data set the target is R175A (Staphylococcus aureus, UniProt Q7BGA5, R199A). Put plainly: Intrinsic Trp fluorescence quenching. Particulars: read-out: app Kd; SD, n = 2. It is filed as binding.
Data set [2] has as its target T7, FhuD2 (Staphylococcus aureus, UniProt Q7BGA5). In words: Intrinsic Trp fluorescence quenching. It is filed as binding. The following applies: read-out: app Kd; SD, n = 2; cited from earlier work.
In a further data set the target is Y106F (Staphylococcus aureus, UniProt Q7BGA5, Y130F). Put plainly: Intrinsic Trp fluorescence quenching. Particulars: read-out: app Kd; SD, n = 2. The class given is binding.
The target of another data set is Y256F (Staphylococcus aureus, UniProt Q7BGA5, Y280F). Put plainly: Intrinsic Trp fluorescence quenching. It is filed as binding. Particulars: read-out: app Kd; SD, n = 2.
For another data set, the target named is Y169F (Staphylococcus aureus, UniProt Q7BGA5, Y193F). Put plainly: Intrinsic Trp fluorescence quenching. Particulars: read-out: app Kd; SD, n = 2. The class given is binding.
A further data set relates to SBPs (FhuD2 or YxeB). The class given is biochemical, S. aureus and B. subtilis. The following applies: SBP-catalyzed exchange, FhuD2 and YxeB. Summed up:
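Truncated SBPs (FhuD2 or YxeB), each expressed with an N-terminal His6 tag in place of the signal peptide, at 100 nM with 4 μM ferric donor (FOB, FOE or human holo-transferrin). Started by adding 2 μM DFO-NBD probe, then fluorescence followed continuously (ex 475 nm; em 565 nm). Percent change in relative emission taken at 15 min against a matching no-SBP reaction.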

For a further data set, the target named is W173A (Staphylococcus aureus, UniProt Q7BGA5, W197A). Put plainly: Intrinsic Trp fluorescence quenching. The class given is binding. The following applies: read-out: app Kd; SD, n = 2.
Data set [3] addresses T7, FhuD2. In words: Intrinsic Trp fluorescence quenching. The class given is binding. The following applies: read-out: app Kd; SD, n = 2.
In the next data set the target is W255A (Staphylococcus aureus, UniProt Q7BGA5, W279A). In words: Intrinsic Trp fluorescence quenching. The class given is binding. Particulars: read-out: app Kd; SD, n = 2.
For data set [4], the system named is FhuD2. In words: FhuD2-catalyzed iron exchange from holo-Tf to DFO-NBD with additives. The class given is biochemical, S. aureus. The following applies: 25 mM additive, 4 μM holo-Tf, 2 μM DFO-NBD. Summed up:
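FhuD2 is a truncated S. aureus construct with the N-terminal signal peptide replaced by an N-terminal His6 tag, used at 100 nM with holo-transferrin as iron donor. The reaction is started by adding the DFO-NBD probe, and fluorescence (ex 475 nm, em 560 nm) is monitored continuously. Quenching is expressed as percentage change relative to a control containing DFO-NBD and FhuD2 without iron donor.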

The target in the next data set is FhuD2 Y256F (S. aureus). Put plainly: other fluorescence titration.
For data set [5] the following is noted: 25 °C; cited from earlier work.

N-His6-YxeB, sequence (P54941 21-321): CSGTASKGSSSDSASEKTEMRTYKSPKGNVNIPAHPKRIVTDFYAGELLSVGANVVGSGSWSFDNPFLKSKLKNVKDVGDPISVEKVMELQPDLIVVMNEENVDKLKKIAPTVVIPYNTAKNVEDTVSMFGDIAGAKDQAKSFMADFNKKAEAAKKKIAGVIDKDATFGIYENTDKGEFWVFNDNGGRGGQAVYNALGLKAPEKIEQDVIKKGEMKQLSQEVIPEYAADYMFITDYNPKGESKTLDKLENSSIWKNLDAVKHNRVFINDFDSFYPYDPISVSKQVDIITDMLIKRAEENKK
human holo-transferrin, sequence (P02787 20-698): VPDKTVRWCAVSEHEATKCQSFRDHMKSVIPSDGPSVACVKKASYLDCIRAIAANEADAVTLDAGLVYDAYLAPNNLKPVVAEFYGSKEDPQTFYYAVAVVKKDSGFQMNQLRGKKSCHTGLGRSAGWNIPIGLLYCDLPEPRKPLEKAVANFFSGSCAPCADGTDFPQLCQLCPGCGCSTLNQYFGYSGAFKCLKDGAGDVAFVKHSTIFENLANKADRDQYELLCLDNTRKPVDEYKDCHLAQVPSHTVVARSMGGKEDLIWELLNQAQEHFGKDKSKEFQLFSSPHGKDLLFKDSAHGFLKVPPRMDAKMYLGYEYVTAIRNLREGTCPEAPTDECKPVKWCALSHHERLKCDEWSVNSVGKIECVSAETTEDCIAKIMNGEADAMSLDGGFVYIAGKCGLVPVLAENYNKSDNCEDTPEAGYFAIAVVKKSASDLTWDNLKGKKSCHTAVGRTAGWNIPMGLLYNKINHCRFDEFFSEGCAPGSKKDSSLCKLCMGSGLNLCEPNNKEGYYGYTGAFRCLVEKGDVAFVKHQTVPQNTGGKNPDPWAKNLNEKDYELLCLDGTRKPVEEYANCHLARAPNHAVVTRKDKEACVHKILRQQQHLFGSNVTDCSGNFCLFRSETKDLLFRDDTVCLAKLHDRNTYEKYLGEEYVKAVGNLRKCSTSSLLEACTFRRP

With `CC(=O)N(O)CCCCCNC(=O)CCC(=O)N(O)CCCCCNC(=O)CCC(=O)N(O)CCCCCN` [DFOB, desferrioxamine B], the Kd on Y169F N-His6-FhuD2 (app Kd) was 0.07 ± 0.01 µM; on R175A N-His6-FhuD2 (app Kd), 0.04 ± 0.009 µM; on Y167F N-His6-FhuD2 (app Kd), 0.06 ± 0.009 µM; at N-His6-YxeB, 0.03 ± 0.02 µM; at W173A N-His6-FhuD2 (app Kd), 0.1 ± 0.05 µM; at Y106F N-His6-FhuD2 (app Kd), 0.08 ± 0.02 µM. For the same molecule, the Kd worked out at 0.05 ± 0.01 µM at Y254F N-His6-FhuD2 (app Kd), 0.09 ± 0.01 µM on N-His6-FhuD2, 0.06 ± 0.02 µM at W255A N-His6-FhuD2 (app Kd) and 0.08 ± 0.03 µM at Y256F N-His6-FhuD2.

Take `CC(=O)N([O-])CCCCCNC(=O)CCC(=O)N([O-])CCCCCNC(=O)CCC(=O)N([O-])CCCCCNc1ccc([N+](=O)[O-])c2nonc12.[Fe+3]` [FO-NBD, ferrioxamine B-2-(4-nitro-2,1,3-benzoxadiazol-7-yl) conjugate]: the “app Kd” value is recorded as “nanomolar affinity” on N-His6-YxeB (wild-type N-His6-YxeB 100 nM, TBS buffer pH 7.4, one site binding model) and “nanomolar affinity” at N-His6-FhuD2 (wild-type N-His6-FhuD2 100 nM, TBS buffer pH 7.4, one site binding model). In addition, the “apparent log KFe” value in data set [1] (no FhuD2) turned out to be 30.8 ± 0.3.

Consider `CC(=O)N([O-])CCCCCNC(=O)CCC(=O)N([O-])CCCCCNC(=O)CCC(=O)N([O-])CCCCCN.[Fe+3]` [FOB, ferrioxamine B], for which the Kd at Y169F N-His6-FhuD2 (read-out: app Kd) is 0.04 ± 0.009 µM; on Y167F N-His6-FhuD2 (read-out: app Kd), 0.04 ± 0.006 µM; at Y254F, 0.01 ± 0.002 µM; at R175A, 0.03 ± 0.009 µM; on W173A N-His6-FhuD2 (read-out: app Kd), 0.06 ± 0.008 µM; at FhuD2 [2], 0.03 ± 0.006 µM. Also, the Kd on Y106F was determined as 0.04 ± 0.008 µM; on Y106F N-His6-FhuD2 (read-out: app Kd), 0.04 ± 0.008 µM; on Y256F, 0.06 ± 0.01 µM; on Y254F N-His6-FhuD2 (read-out: app Kd) it was 0.01 ± 0.002 µM; at Y169F, 0.04 ± 0.009 µM; at W255A N-His6-FhuD2 (read-out: app Kd), 0.06 ± 0.05 µM. In addition, the Kd on Y256F N-His6-FhuD2 (read-out: app Kd, FhuD2 variant Y256F) was 0.06 ± 0.01 µM. Moreover, the “apparent log KFe” value in data set [1] (1:1 stoichiometric complex with FhuD2) stood at 28.5 ± 0.1; in data set [1] (no FhuD2) it was 30.3 ± 0.4. For the same molecule, the “ability to serve as ferric iron donor to DFO-NBD” value with SBPs (FhuD2 or YxeB) is “serve as a donor of ferric iron; also recorded: serve as iron donor substrates”.

As for `O=C1CCC(=O)N(O)CCCCCNC(=O)CCC(=O)N(O)CCCCCNC(=O)CCC(=O)N(O)CCCCCN1.[Fe+3]` [FOE, ferrioxamine E], the Kd at W173A came out at 0.09 ± 0.03 µM; on FhuD2 [3] it was 0.05 ± 0.006 µM; at W255A it was 0.03 ± 0.009 µM; on Y106F, 0.08 ± 0.01 µM; on Y256F, 0.04 ± 0.02 µM; on Y169F, 0.02 ± 0.002 µM.

In the case of `O=C([O-])O.[Na+]` [NaHCO3], in the data set on FhuD2 [4], the “effect on FhuD2-catalyzed exchange of iron from holo-Tf to DFO-NBD” value is given as “no apparent effect”.

“human holo-transferrin (from UniProt P02787 20-698) (natural protein)” showed a Kd with FhuD2 Y256F (S. aureus) of 0.07 µM.

On to “transferrin: human ferric holo-transferrin, host iron source and iron donor substrate”, for which the Kd in the data set with Y169F N-His6-FhuD2 (read-out: app Kd) is 0.11 ± 0.02 µM; in the data set with R175A N-His6-FhuD2 (read-out: app Kd), 0.11 ± 0.03 µM; with Y167F N-His6-FhuD2 (read-out: app Kd), 0.08 ± 0.02 µM; with W173A N-His6-FhuD2 (read-out: app Kd) it was 0.14 ± 0.03 µM; in the data set with Y254F N-His6-FhuD2 (read-out: app Kd), 0.09 ± 0.02 µM; with W255A N-His6-FhuD2 (read-out: app Kd), 0.11 ± 0.08 µM. Besides, in data set [5], the “log KFe” value is given as “≈ 22”.
